High-throughput results (PubChem BioAssay)
LEDGF integ inh = blocks HIV-1 LEDGF/p75-dependent DNA integration | TR-FRET IN-LEDGF/p75 DNA integration, Eu/Cy5 | inhibition, % at 3.7 µM | 0.64% of 370,000 active | AID 743269;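 active = inhibition above the screen-wide mean plus 3 SD, cut at about 13% in these data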;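 note: signal is the Cy5 over europium emission ratio at 671 and 618 nm; 0% = plate median of compound wells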
UHRF1 binding = UHRF1 methyl-DNA binding inhibition | Q96T88 | UHRF1 binding to methylated oligo, TR-FRET | inhibition, % at 4.4 µM | 0.75% of 370,000 active | AID 687016; in the data active = inhibition above about 21%;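 note: UHRF1 SRA domain binding a hemimethylated CpG hairpin DNA probe; 0% = median of test compound wells and 100% = reference inhibitor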
MBD2 inh = blocks human MBD2 binding to methylated DNA; AID 686964; 0.31% of 370,000 active; inhibition, % at 4.4 µM; TR-FRET, MBD2 binding to methylated oligonucleotide; in the data active = inhibition above about 13%
TDP2 inh = TDP2 (human) inhibition, absorbance primary screen | inhibition, % at 12.8 µM | recombinant TDP2, T5PNP hydrolysis, p-nitrophenol absorbance 415 nm | 0.34% of 370,000 active | O95551;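 active = inhibition above the mean of all tested compounds plus 3 SD, set per campaign, cut at about 25% in these data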;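 note: 0% = DMSO with enzyme and 100% = buffer with substrate but no TDP2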
Target sequence (O95551 whole entry, looked up): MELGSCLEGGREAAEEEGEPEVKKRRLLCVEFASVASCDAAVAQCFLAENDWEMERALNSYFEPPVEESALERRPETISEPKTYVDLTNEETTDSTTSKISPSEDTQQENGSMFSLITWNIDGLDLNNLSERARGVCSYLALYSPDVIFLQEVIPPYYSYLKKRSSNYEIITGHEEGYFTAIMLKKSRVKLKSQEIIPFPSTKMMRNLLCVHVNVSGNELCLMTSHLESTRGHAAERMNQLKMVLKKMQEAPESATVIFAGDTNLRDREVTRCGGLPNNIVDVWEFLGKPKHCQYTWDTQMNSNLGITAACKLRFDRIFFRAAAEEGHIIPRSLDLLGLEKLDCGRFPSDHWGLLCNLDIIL
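Test system: Human TDP2 enzyme | Reagent: 5 mM T5PNP | Compound dosing: 12.8 µM single point, 1% DMSO | Incubation: Enzyme reaction with compound for 2 h at 37 °C | Technique: p-Nitrophenol epi absorbance | Read-out: % inhibition relative to enzyme-containing and enzyme-free wells | Benchmarks: High control without enzyme, low control DMSO plus TDP2 | Replicates: Singlicate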
Rin1 Abl inh = human Rin1-Abl interaction inhibition | AID 588664 | TR-FRET Rin1/Abl binding, biochemical | inhibition, % at 7.35 µM | 0.4% of 360,000 active | P00519+Q13671; in the data active = inhibition above about 5%, passing the limit was not always enough
IN multimer act = counter-screen for LEDGF/p75 integration inhibitors: HIV-1 integrase multimerization activators; shares compounds with LEDGF integ inh; TR-FRET HIV-1 integrase multimerization, biochemical; activation, % at 7.7 µM; 17% of 2,000 active; in the data active = activation above about 8.9%
TR-FRET interf = TR-FRET optical interference, LEDGF/p75 integration counter-screen; shares compounds with LEDGF integ inh; TR-FRET optical interference counterscreen, HIV-1 IN multimerization; inhibition, % at 7.7 µM; 2,000 tested, under 10 active; AID 1053135;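 active = inhibition above the mean over all tested compounds plus 3 SD, which no compound reached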;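 note: 0% = integrase with antibodies and DMSO and 100% = antibodies without integrase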
LEDGF integ conf = confirmation of HIV-1 LEDGF/p75-dependent integration inhibitors; shares compounds with LEDGF integ inh; TR-FRET LEDGF/p75-dependent HIV-1 integration, biochemical; inhibition, % at 3.7 µM; 36% of 2,000 active; in the data active = inhibition above about 14%
The depositor's hits bear a star; nt = no result given. An excerpt weighted towards active compounds, which were near 1.9% of everything screened.

SMILES	LEDGF integ inh	UHRF1 binding	MBD2 inh	TDP2 inh	Rin1 Abl inh	IN multimer act	TR-FRET interf	LEDGF integ conf
Cc1ccc(C=Nc2ccc(N(C)C)cc2)o1	15*	1	-11	14	-1	1	-2	4
O=c1cc(-c2ccc(O)c(O)c2)oc2cc(O)cc(O)c12	42*	-9	-6	-6	1	15*	-78	88*
CC(C)CN1C(=O)C[C@@]2(C(=O)N(C)c3ccc(NC(=O)C(F)(F)F)cc32)C1c1ccccc1 (some centres not stated)	1	2	1	2	nt	nt	nt	nt
O=C(CN1CCN(c2ccccn2)CC1)Nc1ccccc1	-3	0	-3	4	-2	nt	nt	nt
COCCCNc1nc(SCc2ccccc2)nc2sc3c(c12)CCC3	14*	0	-4	5	4	2	-10	-2
O=C(OCC(=O)N1CCCC1)c1ccccc1O	-2	0	4	-7	-2	nt	nt	nt
CCOC(=O)[C@@]12CCCC3=C1N(CCC3)C(=O)[C@H]2CC(=O)N1CCCCC1	-1	-1	-1	1	nt	nt	nt	nt
O=C(OC1CC2CCC(C1)[N+]21CCCC1)C(O)(c1ccccc1)c1ccccc1 (configuration not stated)	7	3	-4	-16	nt	nt	nt	nt
O=C(Nc1nc2ncccn2c1-c1ccc(C(F)(F)F)cc1)C1CC1	2	-2	-5	3	nt	nt	nt	nt
Oc1ccc(-c2csc(Nc3cccc4ccccc34)n2)cc1O	24*	-1	0	-7	4	17*	-83	68*
C=CCN1[C@H](C)COc2cc(N3CCSCC3)ccc2S1(=O)=O	3	0	4	1	nt	nt	nt	nt
CCCn1c(NC(=O)c2ccccc2)nc(Cc2ccccc2)c1-c1ccc(OC)cc1	13	0	5	-4	nt	nt	nt	nt
Cc1ccc(NC(=O)CN(c2ccccc2F)S(C)(=O)=O)cc1	21*	1	4	-6	0	-2	12	-4
CSc1ccc(CN2CCC(N3CC(C)OC(C)C3)CC2)cc1 (configuration not stated)	0	-3	1	5	3	nt	nt	nt
COc1ccc2nc(NC(=S)N(C)C)sc2c1	17*	-5	-8	-17	2	2	-12	16*
CS/C(=N\S(=O)(=O)c1cccs1)Nc1cccc(Cl)c1C	0	0	0	-7	0	nt	nt	nt
COc1cc(C)cc(C(=O)O)c1C1=C(O)c2cccc(O)c2C(=O)C1=O	18*	23*	-2	-12	1	13*	-65	19*
CN(C(=O)c1cccc(NC(=O)Cc2ccc(NC(=O)C3CCN(C(=O)c4ccccc4)CC3)cc2)c1)C1CCC1	-2	1	2	6	1	nt	nt	nt
COC(=O)\C(C(C)=O)=C(/C=C/C=C/C=C/N(C)C)N(C)C	56*	55*	11	6	3	8	-43	59*
COc1ccccc1CNC(=O)C[C@H]1CC[C@H]2[C@@H](COc3ccc(NC(=O)Nc4ccccc4)cc3C(=O)N2C)O1	0	-1	2	1	nt	nt	nt	nt
Cc1cn([C@H]2C[C@H](O)[C@@H](CCC(=O)NCc3cccc4ccccc34)O2)c(=O)[nH]c1=O	15*	-2	-7	-1	5	0	0	0
Brc1ccc(C2=Nc3cccc4cccc(c34)N2)o1	42*	0	6	-7	-3	-1	4	5
Cc1ccc2nc(SCC(=O)NC3CCS(=O)(=O)C3)[nH]c2c1 (configuration not stated)	3	2	0	-8	5	nt	nt	nt
COC(=O)c1ccc(N2NC(=O)/C(=C/c3cc(OC)c(OC)c(OC)c3)C2=O)cc1	14*	1	-2	-5	1	3	-12	-2
COC(=O)[C@]12CCCCC=C1N(Cc1ccc(OC)cc1)C(=O)[C@@H]2CC(=O)NCc1ccc(C)o1	-1	0	1	0	nt	nt	nt	nt
SMILES	LEDGF integ inh	UHRF1 binding	MBD2 inh	TDP2 inh	Rin1 Abl inh	IN multimer act	TR-FRET interf	LEDGF integ conf
CCn1c(NC(=O)/C=C/c2ccc(F)cc2)nc2ccccc21	16*	-2	4	9	1	0	-2	11
CCCn1nnc(NC(=O)/C=C/c2ccco2)n1	6	-2	-2	9	-1	nt	nt	nt
N=C1c2ccccc2CN1NC(=O)c1cccc(S(=O)(=O)N2CCCC2)c1	89*	-4	-6	16	1	-1	6	-4
COc1ccc(-c2c(Cc3ccccc3)nc(NC(=O)c3ccccc3F)n2C)cc1	20*	-1	5	2	nt	2	-10	17*
CC(C(=O)Nc1cccc([N+](=O)[O-])c1)n1nnc2ccccc21 (configuration not stated)	82*	-4	1	2	-3	-2	6	-12
COC(=O)[C@]12C[C@H](CC(=O)N3CCOCC3)C(=O)N(Cc3ccc(Cl)cc3Cl)C1=C[C@H](C1CCCC1)O[C@@H]2C	5	5	3	-10	nt	nt	nt	nt
CC(C)NCC(O)c1ccc(O)c(O)c1 (configuration not stated)	-9	-2	-4	7	-1	nt	nt	nt
Cc1cc(=O)[nH]c(-n2[nH]c(C)cc2=O)n1	4	-4	-8	6	1	nt	nt	nt
COC(=O)/C(=C/Nc1ccc(O)cc1)[N+](=O)[O-]	25*	2	-8	7	2	5	-16	-1
CCCCn1c(NC(=O)C2CCCCC2)nc2ccccc21	28*	0	2	-15	1	1	-3	17*
COc1ccc(-n2c(N)c(C(=O)NCC3CCCO3)c3nc4ccccc4nc32)c(OC)c1 (configuration not stated)	19*	11	4	74*	3	0	-2	-1
Cc1cc(-c2csc(NC(=O)C3=COCCO3)n2)c(C)n1C	43*	0	-4	18	-2	7	-37	47*
CCOC1=C2[C@@H](CN(S(=O)(=O)c3ccccc3C)[C@H]2c2ccc(Cl)cc2)[C@H]2C(=O)N(c3ccccc3)C(=O)[C@H]2C1	37*	-1	-4	1	2	1	-3	-9
CCNC(=O)c1ccccc1SCc1ccccc1	14*	9	4	7	0	-2	6	-5
